Hits are enriched below; roughly 3% of the tested compounds scored in any of these assays.
MC4R antag cAMP: human MC4R antagonism in cAMP assay | MC4R-expressing cells, MTII-stimulated cAMP, LANCE TR-FRET | inhibition, % at 6.5 µM | actives 0.48% (n = 360,000) | AID 540295;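 active = inhibition above its plate's cutoff, the mean of tested wells on that plate plus 3 SD, cut at about 29% in these data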;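 note: 0% = Melanotan II alone and 100% = Melanotan II plus saturating MCL0020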
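System: U2OS-MC4R stable cell line; Technique: Eu-cAMP/anti-cAMP TR-FRET, emission 671 nm; Repeats: single well per compound; Also added: Melanotan II; Dosing: one concentration, 6.5 µM nominal; Schedule: 30-min compound, 1-h challenge, 1-h detection, room temperature.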
MC4R ag barr: agonists of human melanocortin 4 receptor (MC4R) beta-arrestin; activation, % at 8.9 µM; AID 540308; U2OS MC4R beta-arrestin complementation, luminescence; percent of melanotan II response, DMSO zero; actives 0.98% (n = 360,000); P32245;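 active = activation above a per-plate cutoff, the mean activation of sample wells on that plate plus 3 SD, cut at about 8% in these data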
B2AR ag: agonists of human beta-2 adrenergic receptor inducing internalization. actives 0.43% (n = 340,000). P07550. Am2.2-beta2AR cells, FAP receptor internalization, flow cytometry. response, % (test concentration not listed);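 active = response above a set limit, near 3 SD of response in nonfluorescent compounds, cut at about 42% in these data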
PfGluPho inh: PfG6PD (Plasmodium falciparum) enzyme inhibition; PfGluPho enzyme, NADPH resazurin-diaphorase fluorescence; inhibition, % at 20 µM; actives 0.78% (n = 350,000);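 active = inhibition reaching at least a set limit at 20 µM in the primary screen, cut at about 59% in these data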;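 note: 0% = DMSO wells with substrate and 100% = DMSO wells lacking glucose-6-phosphate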
ABHD5-PLIN5 inh: ABHD5-PLIN5 protein interaction inhibition. actives 0.78% (n = 360,000). inhibition, % at 4 µM. AID 602281. Split G. princeps luciferase complementation, luminescence, 4 h;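 active = inhibition above the mean inhibition across every tested compound plus 3 SD, cut at about 22% in these data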;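 note: 0% = DMSO only wells and the 100% control is not disclosed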
PfG6PD confirm: PfG6PD inhibition, single-dose confirmed. shares compounds with PfGluPho inh. inhibition, % at 20 µM. recombinant PfGluPho, NADPH-diaphorase-resazurin fluorescence. actives 34% (n = 2,400). AID 504753;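 active = inhibition of at least 50% at 20 µM in any single replicate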;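 note: 0% = DMSO with substrate and 100% = DMSO lacking glucose-6-phosphate substrate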
Diaphorase 10uM: diaphorase inhibition or oxidation at 10 uM NADPH. shares compounds with PfGluPho inh. diaphorase-coupled resazurin reduction, fluorescence, NADPH 10 uM. inhibition, % at 20 µM. AID 504862. actives 39% (n = 820);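 active = average inhibition reaching 50% or more with the compound at 20 µM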;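 note: resorufin red fluorescence formed as diaphorase reduces resazurin using NADPH; 0% = DMSO with enzyme and 100% = DMSO without enzyme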
Diaphorase 30uM: counter-screen for P. falciparum G6PD inhibitors: diaphorase inhibitors, oxidizers; shares compounds with PfGluPho inh; Diaphorase/resazurin coupled assay, resorufin fluorescence, 30 uM NADPH; inhibition, % at 20 µM; actives 29% (n = 820);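 active = inhibition averaging 50% or more, tested at 20 µM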;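 note: 0% = DMSO with enzyme and 100% = DMSO wells lacking diaphorase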
U2OS cAMP counter: nonselective cAMP signaling inhibitor, MC4R antagonist counter-screen; inhibition, % at 6.5 µM; shares compounds with MC4R antag cAMP; AID 602193; parental U2OS, forskolin cAMP, LANCE TR-FRET; actives 26% (n = 1,600);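 active = mean inhibition over triplicates above the low-control well mean plus 3 SD, set per campaign, cut at about 13% in these data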;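 note: signal is single emission at 671 nm which falls as cellular cAMP rises; 0% = forskolin-stimulated wells and 100% = buffer without forskolin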
MC4R antag conf: human MC4R cAMP antagonism confirmation; shares compounds with MC4R antag cAMP; AID 602195; actives 27% (n = 1,600); MC4R-expressing cells, MTII-stimulated cAMP, TR-FRET; inhibition, % at 6.5 µM; in the data active = inhibition above about 29%;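 note: 0% = agonist stimulated wells alone and 100% = agonist stimulated wells plus saturating reference antagonist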
MC4R barr ag: human MC4R beta-arrestin agonism confirmation; shares compounds with MC4R ag barr; U2OS MC4R beta-arrestin recruitment, luminescence; scaled DMSO 0%, Melanotan II 100%; activation, % at 8.9 µM; actives 31% (n = 2,400); AID 602192;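 active = mean activation across replicates above the hit cutoff set in the earlier primary screen, cut at about 8% in these data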
MOR-DOR barr ag: activates mu-delta opioid heterodimer, MC4R agonist counter-screen; shares compounds with MC4R ag barr; U2OS PathHunter beta-arrestin, beta-gal luminescence; percent of deltorphin B response, DMSO zero; activation, % at 9.2 µM; actives 5.8% (n = 2,400);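 active = mean activation across replicates exceeds the hit threshold derived in the earlier primary screen, cut at about 18% in these data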;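 note: 100% = deltorphin B at 0.9 µM final and 0% = DMSO alone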
Target sequence (P35372 whole entry, looked up): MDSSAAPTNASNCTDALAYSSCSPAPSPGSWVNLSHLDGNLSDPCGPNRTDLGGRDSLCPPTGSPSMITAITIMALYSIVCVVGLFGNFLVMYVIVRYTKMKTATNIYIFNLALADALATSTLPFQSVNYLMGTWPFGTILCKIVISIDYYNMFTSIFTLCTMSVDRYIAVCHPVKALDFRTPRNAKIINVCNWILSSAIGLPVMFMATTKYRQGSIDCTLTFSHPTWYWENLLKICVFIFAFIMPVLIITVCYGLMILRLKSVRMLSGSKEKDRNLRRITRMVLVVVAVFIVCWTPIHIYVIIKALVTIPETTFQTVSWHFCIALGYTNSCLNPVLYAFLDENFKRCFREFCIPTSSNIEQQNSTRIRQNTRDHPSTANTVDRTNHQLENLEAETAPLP
Target sequence (P41143 whole entry, looked up): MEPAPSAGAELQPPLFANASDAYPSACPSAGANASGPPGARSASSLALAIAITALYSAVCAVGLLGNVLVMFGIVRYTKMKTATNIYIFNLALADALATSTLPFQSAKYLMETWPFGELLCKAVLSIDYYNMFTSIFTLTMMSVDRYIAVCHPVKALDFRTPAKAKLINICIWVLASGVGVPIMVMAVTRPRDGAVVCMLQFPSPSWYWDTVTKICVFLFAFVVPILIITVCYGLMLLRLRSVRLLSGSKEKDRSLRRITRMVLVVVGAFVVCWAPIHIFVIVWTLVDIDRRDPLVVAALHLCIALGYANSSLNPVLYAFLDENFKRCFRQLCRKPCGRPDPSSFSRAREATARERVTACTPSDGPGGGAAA
* hit, by the source's call; · = not tested or not shown.

SMILES	MC4R antag cAMP	MC4R ag barr	B2AR ag	PfGluPho inh	ABHD5-PLIN5 inh	PfG6PD confirm	others
O=C(CCCOc1ccc(Cl)cc1Cl)N/N=C/c1ccc(Cl)cc1	4	9.8*	-4	62*	-6	21	MC4R barr ag=8;MOR-DOR barr ag=2
Cc1nc2c(o1)C(=O)c1ccccc1C2=Nc1ccccc1	-3	1	-1	104*	-8	50*	Diaphorase 10uM=53*;Diaphorase 30uM=48
O=C(NC(NC1CCS(=O)(=O)C1)C(=O)c1cccs1)c1ccccc1 (centres undefined)	·	·	·	-10	·	·
COc1ccc(-c2csc(NC(=O)COC(=O)c3ccco3)n2)cc1	7	11*	-1	60*	-2	16	MC4R barr ag=4;MOR-DOR barr ag=3
CSc1ccc(S(=O)(=O)NCCCOC(C)C)cc1	-7	-2	-1	27	-6	·
Cn1cc(C2=C(c3ccc(Cl)cc3Cl)C(=O)NC2=O)c2ccccc21	12	2	-250	66*	-7	-1
CCOC(=O)CSc1nnc(NC(=O)c2cccc([N+](=O)[O-])c2)s1	39*	-1	0	80*	-3	58*	Diaphorase 10uM=51*;Diaphorase 30uM=39;U2OS cAMP counter=3;MC4R antag conf=0
Cc1ccc(NC(=O)c2cc(N3C(=O)C=CC3=O)ccc2N2CCOCC2)cc1Cl	54*	-1	76*	74*	22	102*	Diaphorase 10uM=-28;Diaphorase 30uM=-22;U2OS cAMP counter=-1;MC4R antag conf=41*
CCN1CCCC1CNC(=O)c1cc([N+](=O)[O-])c(N(C)C)cc1OC (centres undefined)	-2	-1	-6	3	5	·
Oc1ccc(/C=N/N=C(c2ccccc2)c2ccccc2)c(O)c1O	9	3	4	75*	-10	73*	Diaphorase 10uM=51*;Diaphorase 30uM=35
COC(=O)[C@H](CCSC)NC(=O)c1cc2c(cn1)[nH]c1ccccc12	-12	-1	4	80*	0	57*	Diaphorase 10uM=-10;Diaphorase 30uM=-7
CCOC(=O)c1[nH]c2ccc(OC)cc2c1NC(=O)c1ccc2c(c1)OCO2	-1	-1	5	-4	0	·
O=C(CN1CCN(c2ccc(O)cc2)CC1)Nc1ccc2c(c1)OCCO2	-6	0	2	71*	4	21
c1ccc2c(c1)CCN(c1nc3cc4c(cc3s1)OCCO4)C2	9	-2	7	64*	6	18
COc1cnn(C(C)(C)C)c(=O)c1Cl	2	2	8	8	4	·
N#C/C(C(=O)Nc1ccc(Cl)cc1)=C(/S)Nc1ccccc1	11	-3	-12	95*	-12	83*	Diaphorase 10uM=-18;Diaphorase 30uM=-3
COc1ccc(C)cc1NC(=O)C(c1ccccc1)N1CCNC(=O)C1 (centres undefined)	8	1	-9	·	-2	·
Cc1ccc(C(C)C)c(OCC#CCN2CCOCC2)c1	0	-1	-5	10	-6	·
Cc1ccc(S(=O)(=O)/N=C2/C=C(Sc3ncn[nH]3)C(=O)c3ccccc32)cc1	48*	-1	85*	120*	40*	103*	Diaphorase 10uM=89*;Diaphorase 30uM=93*;U2OS cAMP counter=27*;MC4R antag conf=35*
CC(=O)c1ccc(NC(=O)C2(S(=O)(=O)c3ccccc3)CC2)cc1	30*	0	2	0	-8	·	U2OS cAMP counter=0;MC4R antag conf=-3
Cc1cc(SCC(=O)N/N=C/c2ccco2)nc2ccccc12	29*	1	-13	80*	-5	52*	Diaphorase 10uM=58*;Diaphorase 30uM=48;U2OS cAMP counter=-3;MC4R antag conf=-6
O=C(CNC(=O)c1cccs1)c1ccc([N+](=O)[O-])cc1	-2	0	-2	0	-4	·
Cc1c(Br)cnn1C(C)C(=O)N1CCN(c2ccc(F)cc2)CC1 (centres undefined)	10	3	-2	-1	-1	·
Cc1nc2[nH]c(=S)[nH]c(=O)c2nc1C	7	-4	1	18	-10	·
CC1=C/C(=N\OS(=O)(=O)c2ccccc2)C(C)=CC1=O	68*	7	20	111*	7	105*	Diaphorase 10uM=98*;Diaphorase 30uM=103*;U2OS cAMP counter=39*;MC4R antag conf=76*
SMILES	MC4R antag cAMP	MC4R ag barr	B2AR ag	PfGluPho inh	ABHD5-PLIN5 inh	PfG6PD confirm	others
O=C(Nc1ccccc1)Nc1sccc1-c1nc2ccccc2s1	26	17*	26	84*	-12	3	MC4R barr ag=5;MOR-DOR barr ag=5
CCC(C)Sc1ccc(-c2nc3ccccn3c2NCc2ccccc2)cc1OC (centres undefined)	8	0	35	4	5	·
Cc1cc(C)nc(SSc2nc(C)cc(C)n2)n1	1	-1	3	65*	6	64*	Diaphorase 10uM=-5;Diaphorase 30uM=-14
Cc1ccc(NC(=O)c2cc(C)n(-c3cccc(C)c3)c2C)cc1	-7	0	11	82*	-11	32
O=C1CCC[C@@H]2[C@@H](Cc3ccccc3)[C@H](N3CCN(c4ccccc4)CC3)C[C@@H]3CCN1[C@@H]32	14	0	6	107*	5	56*	Diaphorase 10uM=60*;Diaphorase 30uM=47
CN1CCC(OC(=O)c2cccc(Cl)c2)CC1	20	-2	-3	3	5	·
CCOc1ccc2c(ccc(/C=C/c3cc(C)c4cccnc4c3O)[n+]2C)c1	50*	1	106*	92*	26*	40	U2OS cAMP counter=-9;MC4R antag conf=38*
CCn1c(COc2ccc(Cl)cc2)nnc1SCC(=O)Nc1ccc2c(c1)OCCO2	14	0	1	-18	2	·
Cc1cccc(OCC(=O)NCCCNC(=O)c2ccco2)c1	-1	-3	-5	12	3	·
CCc1c(C)sc(NC(=O)OC)c1C(N)=O	-10	2	-1	0	7	·
COC(=O)c1c(NC(=O)Cc2cccs2)sc2c1CCC(C)C2 (centres undefined)	-3	1	2	37	-6	·
CCOc1ccc(Cl)cc1/C=N/NC(=O)c1ccccc1	4	-1	-8	40	1	·
CCCCN(C(=O)c1ccc(C#N)cc1)c1c(N)n(CCC)c(=O)[nH]c1=O	-6	-1	-4	-5	1	·

Compound activity as filed in PubChem BioAssay.
